# High-throughput results from PubChem BioAssay.
# HTRA1 inhibitor: HTRA1 serine protease inhibitors, primary screen, biochemical, fluorescence polarization, HTS; Q92743; recombinant HTRA1, FP-rhodamine activity-based probe; inhibition, % at 5.96 µM; hit rate 0.5% among 340,000; AID 504803, 2011; in the data active = inhibition above about 36%;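 note: 0% = enzyme with DMSO and 100% = wells lacking enzyme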
# PRMT1 inh: PRMT1 methyltransferase inhibitors, primary screen, biochemical, fluorescence polarization; Protein arginine N-methyltransferase 1 (Homo sapiens), Q99873; inhibition, % at 2.79 µM; recombinant PRMT1, activity-based probe fluorescence polarization; hit rate 1.3% among 370,000;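 active = inhibition above about 21% made by adding two undisclosed values, limit read from the data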
# TCR CD3 inh: inhibitors of human TCR-CD3 interaction, primary screen, biochemical, fluorescence, TAMRA-labeled TCR probe; AID 651800, 2012; inhibition, % at 9.4 µM; T-cell receptor (TCR); hit rate 0.37% among 360,000; in the data active = inhibition above about 19%;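 note: recombinant mutant TCR 2C K166C tagged with TAMRA read by polarization; 0% = receptor in buffer alone and 100% = receptor with positive control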
# ABHD4 inh: ABHD4 inhibitors, primary screen, biochemical, fluorescence polarization, mouse; purified mABHD4, FP-Rh probe fluorescence polarization; inhibition, % at 8.92 µM; hit rate 0.54% among 370,000; AID 720543, 2013;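 active = inhibition exceeding the mean over every tested compound plus 3 SD, cut at about 30% in these data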;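 note: 0% = plate median of compound wells and 100% = S159A mutant with DMSO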
# Target sequence (Q8VD66 whole entry, looked up): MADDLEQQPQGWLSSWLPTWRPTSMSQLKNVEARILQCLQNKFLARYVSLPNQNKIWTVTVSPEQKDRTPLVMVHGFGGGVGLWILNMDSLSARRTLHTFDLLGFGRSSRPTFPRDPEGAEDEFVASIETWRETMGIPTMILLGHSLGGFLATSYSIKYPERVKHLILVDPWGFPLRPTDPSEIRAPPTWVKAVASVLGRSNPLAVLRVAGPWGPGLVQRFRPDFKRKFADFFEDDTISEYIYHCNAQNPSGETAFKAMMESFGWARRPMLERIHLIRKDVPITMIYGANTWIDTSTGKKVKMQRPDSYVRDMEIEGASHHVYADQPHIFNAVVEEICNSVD
#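 Test system: mABHD4 protein; Read-out basis: % inhibition; Incubation: 45 min + 60 min at 25 °C; Repeats: single replicate; Technique: fluorescence polarization with parallel and perpendicular emission, 525/598 nm; Compound: 8.92 µM, single dose; Benchmarks: full inhibition S159A mutant plus DMSO, zero as sample-well median.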
# SIAE inh: human SIAE inhibitors, primary screen, biochemical, fluorescence polarization, FP-Rh probe, 1536-well HTS; hit rate 0.69% among 370,000; inhibition, % at 9.66 µM; Sialate O-acetylesterase (Homo sapiens), Q9HAT2; SIAE FP-Rh probe binding;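 active = inhibition above a cutoff: mean of compounds within the control limits plus 3 SD of those, cut at about 17% in these data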;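 note: 0% = plate median of compound wells and 100% = probe without SIAE protein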
# rCAG binder: binders of r(CAG) RNA repeats, primary screen, biochemical, fluorescence; r(CAG) RNA repeat, TO-PRO-1 dye displacement fluorescence; inhibition, % at 3 µM; hit rate 1.3% among 370,000; AID 651821, 2012;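 active = inhibition above the plate cutoff, the mean of all test compounds on that plate plus 3 SD, cut at about 35% in these data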;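 note: 0% = DMSO alone and 100% = 100 µM mitoxantrone as full dye displacement; higher means more dye released from RNA so lower well fluorescence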
# SIAE inh conf: human SIAE inhibitors, retest, confirmation, biochemical, fluorescence polarization, FP-Rh probe, triplicate | shares compounds with SIAE inh | SIAE FP-Rh activity-based probe | hit rate 13% among 2,300 | inhibition, % at 9.66 µM;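 active = mean inhibition of the replicates above the hit cutoff set in the primary screen, cut at about 17% in these data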;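 note: 0% = SIAE with DMSO and probe and 100% = probe without SIAE; inhibitors lower polarization as more probe stays unbound to SIAE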
# The depositor's hits bear a star; nt = no result given. Only some compounds are listed: those with a hit (about 3.5% of all), similar ones and a draw of the others.
SMILES,HTRA1 inhibitor,PRMT1 inh,TCR CD3 inh,ABHD4 inh,SIAE inh,rCAG binder,SIAE inh conf
COc1ccc(/C=C/C(=O)NC(=S)Nc2cc([N+](=O)[O-])ccc2O)cc1OC,6,0,50*,12,18*,52*,-5
CCCc1nc2ccc(Cl)cn2c1Cc1ccc(C)cc1,nt,-1,5,6,18*,2,4
COc1ccc(S(=O)(=O)Nc2c(C(=O)O)[nH]c3ccc(OC)cc23)cc1,12,11,4,16,10,25,nt
CCc1c(C)c2ccc(OCC(N)=O)cc2oc1=O,4,-3,-1,-2,24*,-1,2
CN(C)S(=O)(=O)c1ccc(C(=O)N2CCN(S(=O)(=O)c3ccc4c(c3)OCCO4)CC2)cc1,11,-1,4,-1,20*,4,1
Nc1ncnc2c1ncn2[C@@H]1O[C@H](C(=O)N2CCC(F)(F)CC2)[C@@H](O)[C@H]1O,nt,1,5,-2,52*,2,57*
CN(C)S(=O)(=O)c1ccc(SCC(=O)N2CC(=O)Nc3ccccc32)nc1,7,1,-4,2,17*,0,-3
C#CCNC(=O)C[C@H]1C[C@@]2(C(=O)OC)C(=C[C@H](C3CCCC3)O[C@@H]2C)N(CCC2=CCCCC2)C1=O,nt,2,nt,3,6,6,nt
CC(C)CCCC(C)CCOC(=O)CN1CCCC1 (stereo not drawn),3,-3,5,1,18*,-5,-1
N#Cc1c(N2CCCC(O)C2)nc(N)c2c(N)nc3c(c12)CC(=O)N3C12CC3CC(CC(C3)C1)C2 (stereo not drawn),33,10,-5,16,3,28,nt
COc1ccc(C=NNC(=S)NN=Cc2ccc(OC)c(OC)c2)cc1OC,16,4,-4,1,8,11,nt
CC(C)Oc1ccc(S(=O)(=O)N2CCCCCC2)c2ccccc12,nt,3,nt,9,10,1,nt
CN(c1cccnc1)c1ccc(NC(=O)Cc2cn(Cc3ccccc3)c3ccccc23)cc1Br,nt,3,2,18,21*,9,24*
NC(=NCc1ccccc1)NC(=O)OCc1ccccc1,nt,0,nt,-2,0,1,nt
COC(=O)[C@]12C[C@H](CC(=O)NCc3cccc(C(F)(F)F)c3)C(=O)N(Cc3ccccc3)C1=C[C@H](C(C)(C)C)O[C@@H]2C,nt,2,1,-3,27*,3,-2
Cc1oc2cc3oc(=O)c(CCC(=O)N4CCC(C(=O)O)(c5ccccc5)CC4)c(C)c3cc2c1C,nt,-3,7,1,1,3,nt
COC(=O)[C@]12C[C@H](CC(=O)N3CCCCC3)C(=O)N(Cc3ccccc3)C1=C[C@H](COCc1ccccc1)O[C@@H]2C,nt,-5,nt,-5,-3,0,nt
COc1ccc(NC(=O)CN(c2cc(C)cc(C)c2)S(=O)(=O)c2c(C)n[nH]c2C)cc1,-15,2,1,-5,-3,2,nt
CCn1c(SCC(=O)NN=Cc2c(C)nn(-c3ccccc3)c2C)nnc1-c1ccc(OC)c(OC)c1,nt,0,nt,6,3,-1,nt
O=C(O)CC(C(=O)O)c1ccc(OCCCCOc2ccc(C(CC(=O)O)C(=O)O)cc2)cc1 (stereo not drawn),1,0,15,1,19*,6,1
COc1cc(S(=O)(=O)NCCCN2CCOCC2)ccc1-n1cnnn1,1,-2,6,5,17*,-3,5
CNC(=S)N1CCc2ccccc2C1,-1,1,-2,5,30*,1,5
CCOC(=O)c1ccccc1NC(=O)COC(=O)CCC(=O)c1ccc(C)cc1,-11,-1,-5,4,20*,-5,-4
COc1ccc(-c2nc(C)sc2CC(=O)O)cc1OC,-1,-1,4,4,18*,2,4
Cc1nc2ccc(S(=O)(=O)NCC(=O)NCc3ccccc3C)cc2s1,nt,1,nt,3,3,1,nt
O=C(NCc1ccc(Cl)cc1)O[C@H]1CC[C@@]23CCCN2C(=O)CCC[C@H]3C1,nt,-6,nt,1,-2,nt,nt
COc1ccc(NC(=O)c2coc(C)c2)cc1,-2,3,-2,3,19*,2,-1
CCCCNC(=O)C[C@H]1C[C@@]2(C(=O)OC)C(=C[C@H](C(C)C)O[C@@H]2C2CC2)N(Cc2ccco2)C1=O,nt,0,nt,0,2,-1,nt
C[C@@H]1CN([C@H](C)CO)C(=O)c2cc(Br)cnc2O[C@@H]1CN(C)C(=O)c1cccc(F)c1,1,-3,1,0,17*,3,2
O=[N+]([O-])c1ccc2nc(CNc3nc(N4CCOCC4)nc4c3ncn4-c3ccsc3)[nH]c2c1,nt,7,nt,-10,2,nt,nt
